This passage reports yeast fitness results from the RNAGym collection of RNA variant scans (doi:10.1126/science.aae0568).

Sequences and labels used below:
B1: tRNA (parent)
chain: GUUCCGUUGGCGUAAUGGUAACGCGUCUCCCUCCUAAGGAGAAGACUGCGGGUUCGAGUCCCGUACGGAACG

Fewer inactive variants are shown than the library holds.

The data set covers variants of B1. Description: yeast fitness relative to wild type (ratio to wild type); higher = fitter; tRNA-Arg(CCU), competitive growth, 37 C, YPD. The procedure, abridged:
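Gene amplicons from the start population and from each of six end populations were read by 100-nucleotide paired-end sequencing. Those end populations came from pooled Saccharomyces cerevisiae strains carrying tRNA-Arg(CCU) gene variants at the native locus, competed in YPD at 37°C for 24 hours. Fitness relative to wild type was worked out from changes in genotype frequencies. Genotypes needed ≥ 100 starting reads, and estimates < 0.5 were set to 0.5.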
As to GCUCCGUUGGUGUAAUGGUAACGCGUCUCCCUCCUAAGGAGAAGACUGCGGGUUCGAGUCCCGUCCGGAACG, the yeast fitness is 0.583.
To GCUCAGUUGGCGUAAUGGUAACGCGUCUCGCUCCUAAGGAGAAGACUGCGGGUUCGAGUCCCGUACGGAACG belongs at most 0.5; to GCUCUGUUGGCGUAAUGGUAACGCGUGACCCUCCUAAGGAGAUGACUGCGGGUUCGAGUCCCGUACGGAACG, at most 0.5.
Next, GCUCCGUUGGGGUAAUGGUAACGCGUUUCCCUCCUAAGGAGAAGAGUGCGGGUUCGAGUCCCGUACGGAACG: 0.606.
Turning to GCUCCGUUGGGGUAAUGGUAACGCGUCUCCCUCCUAAGGAGAAGAAUGCGGGUUCGUGUCCCGUACGGAACG, the yeast fitness is at most 0.5.
Regarding GCUCGGUUGGCGUAAUGGUAACGCGUCUCCCUCCUAGGGAGAAGACUACGGGUUCGAGUCCCGUACGGAACG, the yeast fitness is at most 0.5.
GCUCGGUUGGCGUAAUGGUAACGCGUCUCCCUCCUAAGGAGAAGCCUGCGGGUUCGAGUCCCGUACGGUACG: the yeast fitness is 0.549.
Next, GCUCCGUUGGGGUAAUGGUAACGCGUCUCCCUCCUAAGGAGAAGAAUGCGGGUUCGAGUCCCGUACGGACCG: at most 0.5; GCUCGGUUGGCGUAAUGGUAACGCGUCUCCCUCCUAAGGAGAAGAUUGCGGGUGCGAGUCCCGUCCGGAACG: at most 0.5; GCUCCGUUGGGGUAAUGGUAACGAGUCUCCCUCCUAAGGAGAAGACUGCGGGUUAGAGUCCCGUACGGAACG: 0.786.
To GCUCCGUUGGUGUAAUGGUAACGCGUCUCCCUCCUAUGGAGAAGACUGCGGGAUCGAGUCCCGUACGGAACG belongs at most 0.5.
To GCUCCGUUGGUGUAAUGGUAACGCGUCUCCCUCCUAAGGAGAAGACUGCGGGUUCGAGUCCCGUACGGAACG belongs 1.03.
With GCUCGGUUGGCGUAAUGGUAACGCGUCUCCCUCCUAAGGAGAAGAUUGCGGGUUCGAGUCCCGUACGGAGCG, the yeast fitness was 0.994.
To GCUCCGUUGGUGUAAUGGUAAUGCGUCUCCCUCCUAAGGAGAAGACUGCGGGUUCGUGUCCCGUACGGAACG belongs at most 0.5.
Next, GCUCAGUUGCCAUAAUGGUAACACGUCUCCCUCCUAAGGAGAAGACUGCGGGUUCGAGUCCCGUACGGAACG: at most 0.5; GCUCGGUUGGCGUAAUGGUAACGCGUCUCGCUCCUAAGGAGAAAACUGCGGGUUCGAGUCCCGUACGGAACG: at most 0.5.
For the variant GCUCGGUUGGCGUAAUGGUAACGCGUCUCCCUCCUAAGGAGAAGAUUGCGGGUUCGAAUCCCGUACGGAACG, the yeast fitness was determined as 0.611.
On to GCUCGGUUAGCGUAUUGGUAACGCGUCUCCCUCCUAAGGAGAAGACUGCGGGUUCGAGUCCCGUACGGUACG, for which the yeast fitness was at most 0.5.
As for GCUCGGUUGGCGUAAUGGUAACGCGUCUCCCUCCUAAGGAGAAGACUGCGGGUUCGAGUCCUGUACGGAACG, the yeast fitness amounted to 0.717.
Next, GCUCCGUUGGAGUAAUGGUAACGCGUCUCCUUUCUAAGGAGCAGACUGCGGGUUCGAGUCCCGUACGGAACG: 0.527.
For GCUCCGUUGGUGUAAUGGUACCGCGCCUCCCUCAUAAGGAGAAGUAUGCAGGUCGGAGUCCCGUACGGAACG, the yeast fitness was at most 0.5.
To GCUCGGUUGGCGUAAUGGUAACGCGUCUCCCUCCUAAGGAGAAAAAUGCGGAUUCGAGUCCCGUAUGGAACG belongs at most 0.5; to GCUCUGUUGGGGUAAUGGAAACGCGUCUCUCUCCUAAGGAGAAGACUGCGGGUUCGAAUCCCGUACGGAACG, at most 0.5.
GCUCAGUUGGCGUAAUGGUAACGAGUCUCCCUCCUAAGGAGAAGACUGCGGGUUCGAGUCCCGGACGGAACG: the yeast fitness was at most 0.5.
To GCUCCGUUGGAGUAAUGGUAACGCGUCUCCCCCCUAAGGAGAAGACUGCGGGUUCGAGUCCCGUACGGAACG belongs at most 0.5.
Turning to GCUCAGUUGGCGUAAUGGUAACGCGUCUCCCUCCUAAGGAGAAGAUUGCGGGUUCGAGUCCCGUACGGAACG, the yeast fitness amounted to 0.591.
GCUCCGUUGGUGUAAUGGUACCGCGCCUCCCUCCUAAGGAGAAGACUGCGGGUUCGUGUCCCGUACGGAACG: the yeast fitness was at most 0.5.
As for GCUCGGUUAGCGUAUUGGUAACGCGUCUCCCUCCUAAGGAGAAGACUGCGGGUUCGAGUCCCGUACGGAACG, the yeast fitness stood at 0.539.
On to GCUCCGUUGGAGUCAUGGUAAUGCGUCUCCCUCCUAAGGAGAAGUCUGCGGGUUCGAGUCCCGUACGGAACG, for which the yeast fitness is at most 0.5.
For the variant GCUCAGUUGGCGUAAUGGUAACGAGUCUCCCUCCUAAGGAGAAGACAGCGGGUUCGAGUCCCGUAGGGAACG, the yeast fitness is at most 0.5.
To GCUCCGUUGGAGUAAUGGUAACGCGUCUCCCUCCUAAGGCGAAGACUGCGGGUUCGAGUCCCGUACGGAACG belongs 0.553.
To GCUCGGUUGGCGUAAUGGUAACGCGUCUCCCUCCUAAGGAGAAGACUGCGGGUUCGAGACCCGUACGGAACG belongs 0.613; to GCUCCGUUGGGGUAAUGGGAACGCGUCUCCCUCCUAAGGAGAAGACUGCGGGUUCGAGUCCCGUACGGAACG, at most 0.5.
Next, GCUCUGUUGGCGUAUUGGUAACGCGUCUCCCUCCUAAGGAGAAGACUGCGGGUUCGAGUCCCGUACGGAACG: 0.568; GCUCCGUUGGGGUAAUGGUAACGAGUCUCCCUCCUAAGGAGAAGACUGCGGGUUCGAGUCCCGUACGGAACG: 0.665; GCUCAGUUGGCGUAAUGGUAACGCGUCUCCCUCCUAAGGAGAAGACUGCGGGUUCGAGUCCCGUUCGGAACG: 0.668.
Consider GCUCGGUUGGCGUAAUGGUAACGCGUUUCCCUCCUAAGGAGAAGGCUGCGGGCUCGAGUCCCGUACGGAACG, for which the yeast fitness was at most 0.5.
Next, GCUCCGUUGGGGUCAUGGUAACGCGUCUCCCUCCUAAGGAGAAGACUGCGGGUUCGAGUCUCGAACGGAACG: 0.623.
